For 13 compounds, MIC and inhibition zone (IZ) results are on record in ChEMBL document CHEMBL4152354, “A reusable magnetic nickel nanoparticle based catalyst for the aqueous synthesis of diverse heterocycles and their evaluation as potential anti-bacterial agent” (2018).

Format in all cases: functional
The test system of assay [1] is Klebsiella pneumoniae. Briefly: Antibacterial activity against Klebsiella pneumoniae MTCC 109 after 18 hrs by TTC staining based broth microdilution method. To be noted: MTCC 109, 18 h. A digest of the protocol: (§1)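 Broth microdilution in Mueller-Hinton broth. 50 µl of inoculum from a 0.5 McFarland suspension was added to 50 µl of compound, giving final concentrations of 0.024–400 mg/ml in DMSO. Sealed plates were incubated at 37°C for 18 h, then 50 µl of 0.5% TTC was added for 1 h in the dark. MIC was the lowest concentration with no visible growth (well stays clear). Triplicate; mean ± SD.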

Assay [2] has as its system Klebsiella pneumoniae. Briefly: Antibacterial activity against Klebsiella pneumoniae MTCC 109 assessed as zone of inhibition at 100 uL after 24 hrs by agar well-diffusion method. Summed up: (§2)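 Mueller-Hinton agar plates swabbed with a bacterial suspension adjusted to 1.5×10^8 CFU/ml. Each 5 mm well received 100 µl of compound, and plates were incubated at 37°C for 24 h. Chloramphenicol (30 mcg) was the positive control and DMSO the negative control. Inhibition zones around wells were measured manually, in triplicate.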

For assay [3], the system named is Bacillus cereus. As to the kind of experiment: Antibacterial activity against Bacillus cereus MTCC 430 after 18 hrs by TTC staining based broth microdilution method. To be noted: MTCC 430, 18 h. A digest of the protocol:
as §1

The test system of another assay is Escherichia coli. Briefly: Antibacterial activity against Escherichia coli MTCC 730 assessed as zone of inhibition at 100 uL after 24 hrs by agar well-diffusion method. Summed up: as §2
The test system of a further assay is Salmonella enterica. Briefly: Antibacterial activity against Salmonella enterica MTCC 735 assessed as zone of inhibition at 100 uL after 24 hrs by agar well-diffusion method.
Assay [4] concerns Bacillus cereus. Briefly: Antibacterial activity against Bacillus cereus MTCC 430 assessed as zone of inhibition at 100 uL after 24 hrs by agar well-diffusion method. A digest of the protocol:
as §2

The subject of a further assay is Streptococcus pyogenes. Briefly: Antibacterial activity against Streptococcus pyogenes MTCC 1925 assessed as zone of inhibition at 100 uL after 24 hrs by agar well-diffusion method. A digest of the protocol: as §2

In brackets after ≈: the same amount, converted by molar mass.

For the compound `O=C(N[C@H](CO)[C@H](O)c1ccc([N+](=O)[O-])cc1)C(Cl)Cl` [CHLORAMPHENICOL], the MIC with Klebsiella pneumoniae [1] and against Bacillus cereus [3] was 90 mg/L (≈ 279 µM) throughout. The inhibition zone (IZ) in the assay with Klebsiella pneumoniae [2] stood at 33 mm; in the assay on Escherichia coli, 35 mm; in the assay on Salmonella enterica, 17 mm; with Bacillus cereus [4] it was 22 mm; in the assay on Streptococcus pyogenes it was 36 mm.

With `Cc1[nH][nH]c(=O)c1C(c1cccc([N+](=O)[O-])c1)C1C(=O)NC(=O)NC1=O` (stereo unspecified), the MIC was determined as 780 mg/L (≈ 2170 µM) in the assay on Klebsiella pneumoniae [1] and 1560 mg/L (≈ 4340 µM) in the assay with Bacillus cereus [3]. The inhibition zone (IZ) in the assay on Klebsiella pneumoniae [2] stood at 15 mm; in the assay with Escherichia coli it was 11 mm; with Salmonella enterica, 10 mm; with Bacillus cereus [4], 13 mm; with Streptococcus pyogenes, 14 mm.

As for `Cc1ccc(C(c2c(O)c3ccccc3oc2=O)c2c(O)c3ccccc3oc2=O)cc1`, the MIC in the assay with Klebsiella pneumoniae [1] and against Bacillus cereus [3] was 390 mg/L (≈ 915 µM) in each case. In addition, the inhibition zone (IZ) in the assay with Klebsiella pneumoniae [2] turned out to be 20 mm; in the assay on Escherichia coli, 19 mm; in the assay with Salmonella enterica, 10 mm; with Bacillus cereus [4], 18 mm; in the assay on Streptococcus pyogenes, 25 mm.

Regarding `COc1ccc(C(c2c(O)c3ccccc3oc2=O)c2c(O)c3ccccc3oc2=O)cc1OC`, the MIC in the assay on Klebsiella pneumoniae [1] and against Bacillus cereus [3] was 780 mg/L (≈ 1650 µM) throughout. In addition, the inhibition zone (IZ) in the assay with Klebsiella pneumoniae [2] is 18 mm; with Escherichia coli it was 15 mm; with Salmonella enterica, 10 mm; in the assay on Bacillus cereus [4], 16 mm; with Streptococcus pyogenes it was 13 mm.

On to `Cc1ccc(C(c2c(C)[nH][nH]c2=O)C2C(=O)NC(=O)NC2=O)cc1` (stereo unspecified), for which the MIC in the assay with Klebsiella pneumoniae [1] amounted to 3120 mg/L (≈ 9500 µM); in the assay with Bacillus cereus [3], 6250 mg/L (≈ 19000 µM). For the same compound, the inhibition zone (IZ) in the assay on Klebsiella pneumoniae [2] stood at 10 mm; with Escherichia coli, 12 mm; in the assay on Salmonella enterica it was 10 mm; in the assay with Bacillus cereus [4], 12 mm; in the assay with Streptococcus pyogenes, 11 mm.

For `Cc1[nH][nH]c(=O)c1C(c1cccc(F)c1)C1C(=O)NC(=O)NC1=O` (stereo unspecified), the minimal inhibitory concentration (MIC) turned out to be 390 mg/L (≈ 1170 µM) in the assay on Klebsiella pneumoniae [1] and 780 mg/L (≈ 2350 µM) in the assay with Bacillus cereus [3]. For the same compound, the inhibition zone (IZ) in the assay with Klebsiella pneumoniae [2] was determined as 20 mm; in the assay on Escherichia coli, 15 mm; with Salmonella enterica, 11 mm; in the assay on Bacillus cereus [4] it was 15 mm; with Streptococcus pyogenes, 15 mm.

`O=c1oc2ccccc2c(O)c1C(c1cccc(Br)c1)c1c(O)c2ccccc2oc1=O`: the figures for the MIC in the assay with Klebsiella pneumoniae [1] and with Bacillus cereus [3] were 390 mg/L (≈ 794 µM) and 3120 mg/L (≈ 6350 µM), respectively. Further, the inhibition zone (IZ) with Klebsiella pneumoniae [2] came out at 20 mm; with Escherichia coli it was 19 mm; in the assay on Salmonella enterica, 11 mm; with Bacillus cereus [4], 13 mm; in the assay on Streptococcus pyogenes, 21 mm.

Regarding `Cc1[nH][nH]c(=O)c1C(c1ccc(Cl)cc1)C1C(=O)NC(=O)NC1=O` (stereo unspecified), the MIC against Klebsiella pneumoniae [1] was determined as 390 mg/L (≈ 1120 µM); in the assay on Bacillus cereus [3], 1560 mg/L (≈ 4470 µM). In addition, the inhibition zone (IZ) is 21 mm in the assay with Klebsiella pneumoniae [2]; 17 mm in the assay with Escherichia coli; 11 mm in the assay on Salmonella enterica; 17 mm in the assay on Bacillus cereus [4]; 16 mm in the assay with Streptococcus pyogenes.

Take `CCOc1ccc(C(c2c(O)c3ccccc3oc2=O)c2c(O)c3ccccc3oc2=O)cc1`: the MIC in the assay with Klebsiella pneumoniae [1] was determined as 780 mg/L (≈ 1710 µM); against Bacillus cereus [3] it was 3120 mg/L (≈ 6840 µM). The inhibition zone (IZ) is 19 mm in the assay on Klebsiella pneumoniae [2]; 13 mm in the assay on Escherichia coli; 11 mm in the assay with Salmonella enterica; 12 mm in the assay with Bacillus cereus [4]; 20 mm in the assay with Streptococcus pyogenes.

Consider `O=c1oc2ccccc2c(O)c1C(c1ccc(Cl)cc1)c1c(O)c2ccccc2oc1=O`, for which the MIC is 190 mg/L (≈ 425 µM) against Klebsiella pneumoniae [1] and 390 mg/L (≈ 873 µM) against Bacillus cereus [3]. Further, the inhibition zone (IZ) in the assay with Klebsiella pneumoniae [2] worked out at 25 mm; in the assay with Escherichia coli it was 23 mm; with Salmonella enterica, 10 mm; in the assay with Bacillus cereus [4], 19 mm; in the assay with Streptococcus pyogenes, 24 mm.

Take `COc1ccc(C(c2c(C)[nH][nH]c2=O)C2C(=O)NC(=O)NC2=O)cc1` (stereo unspecified): the values for the minimal inhibitory concentration (MIC) in the assay on Klebsiella pneumoniae [1] and in the assay with Bacillus cereus [3] were 3120 mg/L (≈ 9060 µM) and 6250 mg/L (≈ 18200 µM), respectively. Also, the inhibition zone (IZ) with Klebsiella pneumoniae [2] came out at 11 mm; in the assay with Escherichia coli, 14 mm; in the assay with Salmonella enterica, 11 mm; in the assay on Bacillus cereus [4], 14 mm; in the assay with Streptococcus pyogenes it was 13 mm.

Take `COc1cc(C(c2c(C)[nH][nH]c2=O)C2C(=O)NC(=O)NC2=O)cc(OC)c1OC` (stereo unspecified): the values for the MIC against Klebsiella pneumoniae [1] and against Bacillus cereus [3] were 390 mg/L (≈ 964 µM) and 1560 mg/L (≈ 3860 µM), respectively. Further, the inhibition zone (IZ) with Klebsiella pneumoniae [2] worked out at 19 mm; in the assay on Escherichia coli, 13 mm; in the assay on Salmonella enterica it was 11 mm; in the assay on Bacillus cereus [4], 13 mm; with Streptococcus pyogenes, 17 mm.

In the case of `Cc1[nH][nH]c(=O)c1C(c1ccc(N(C)C)cc1)C1C(=O)NC(=O)NC1=O` (stereo unspecified), the MIC in the assay with Klebsiella pneumoniae [1] and against Bacillus cereus [3] was 3120 mg/L (≈ 8730 µM) in each case. The inhibition zone (IZ) in the assay with Klebsiella pneumoniae [2] is 10 mm; in the assay on Escherichia coli it was 10 mm; in the assay with Salmonella enterica, 12 mm; in the assay on Bacillus cereus [4] it was 13 mm; in the assay on Streptococcus pyogenes, 10 mm.
